KCNQ1 pot = potentiators or activators of KCNQ1 channel, primary screen, cell-based, thallium flux, high-throughput. Potassium voltage-gated channel subfamily KQT member 1 (Homo sapiens), P51787. CHO-K1 KCNQ1, thallium flux FluxOR fluorescence; hits give high values. hit rate 0.35% among 310,000. B-score at 10 µM;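 active = fluorescence ratio B-score, a plate-corrected score, at least three library SD, with initial intensity B-score within 5 SD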
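Schedule – 37 °C overnight plating, 90-min dark dye load, 20-min compound pretreatment · System – stable KCNQ1 CHO-K1 line · Probe or stimulus – thallium- and potassium-containing depolarizing buffer · Measured by – kinetic FluxOR fluorescence, 10 s baseline plus 110 s post-stimulus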
KCC2 mod = KCC2 cotransporter modulators, thallium flux, primary screen, cell-based, HEK293 KCC2, FluoZin-2 fluorescence, MLSMR; Solute carrier family 12 member 5 (Homo sapiens), Q9H2X9; KCC2 cells, thallium flux FluoZin-2 fluorescence; B-score of Tl+ flux slope (higher = more flux/activation; lower = inhibition) at 10 µM; hit rate 2.2% among 190,000;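 active = thallium flux slope and its plate-corrected score both differing from the plate sample mean at a set confidence after two filtering rounds, in either direction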;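 also: slope of fluorescence scaled to starting intensity during 10 to 20 s after thallium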
Target sequence (Q9H2X9 whole entry, looked up): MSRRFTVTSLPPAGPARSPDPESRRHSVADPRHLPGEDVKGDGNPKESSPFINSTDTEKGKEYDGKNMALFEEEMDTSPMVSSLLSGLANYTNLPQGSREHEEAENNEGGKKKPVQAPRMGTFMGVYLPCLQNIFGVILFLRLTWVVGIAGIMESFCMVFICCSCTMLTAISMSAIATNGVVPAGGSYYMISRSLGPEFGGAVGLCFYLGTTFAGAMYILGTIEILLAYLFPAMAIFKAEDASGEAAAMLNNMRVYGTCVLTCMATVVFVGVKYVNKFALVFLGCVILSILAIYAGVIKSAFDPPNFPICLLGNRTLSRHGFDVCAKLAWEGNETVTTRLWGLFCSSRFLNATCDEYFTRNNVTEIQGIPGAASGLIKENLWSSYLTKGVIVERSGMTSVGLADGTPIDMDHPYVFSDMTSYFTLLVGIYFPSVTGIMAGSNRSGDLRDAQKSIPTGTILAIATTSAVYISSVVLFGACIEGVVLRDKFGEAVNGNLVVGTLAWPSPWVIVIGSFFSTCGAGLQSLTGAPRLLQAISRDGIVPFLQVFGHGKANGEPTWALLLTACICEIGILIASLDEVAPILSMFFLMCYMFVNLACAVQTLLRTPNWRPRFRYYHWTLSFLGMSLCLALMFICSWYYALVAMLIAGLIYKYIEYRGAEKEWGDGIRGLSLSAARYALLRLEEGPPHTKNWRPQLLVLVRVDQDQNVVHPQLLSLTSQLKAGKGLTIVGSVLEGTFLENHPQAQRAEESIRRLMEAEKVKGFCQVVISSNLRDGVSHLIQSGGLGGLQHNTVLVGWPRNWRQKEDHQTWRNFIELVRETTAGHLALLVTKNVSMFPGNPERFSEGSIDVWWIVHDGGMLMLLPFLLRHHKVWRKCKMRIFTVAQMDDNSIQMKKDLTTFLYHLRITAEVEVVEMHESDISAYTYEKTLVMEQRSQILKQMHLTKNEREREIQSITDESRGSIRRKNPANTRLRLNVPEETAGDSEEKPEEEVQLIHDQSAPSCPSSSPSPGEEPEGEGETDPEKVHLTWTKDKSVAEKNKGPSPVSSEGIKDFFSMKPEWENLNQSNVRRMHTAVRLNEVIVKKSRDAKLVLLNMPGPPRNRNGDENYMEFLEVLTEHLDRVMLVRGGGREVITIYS
KCNQ1 inh = inhibitors of human KCNQ1 channel, primary screen, cell-based, thallium flux, high-throughput; CHO-K1 KCNQ1, FluxOR thallium flux fluorescence; hits give high values; B-score at 10 µM; hit rate 1.3% among 310,000; AID 2642, 2010;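 active = compounds whose thallium flux B-score, printed positive for inhibition, exceeds three library SD while starting fluorescence stays within three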;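 also: channel opened by potassium depolarization with thallium stimulus after 20 min compound exposure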
SUMO Mot1 rescue = yeast Mot1-301 growth rescue at high temperature, primary screen, SUMOylation pathway inhibitor project, S. cerevisiae, ATP luminescence, 38.5C | S. cerevisiae Mot1-301 growth rescue; percent above DMSO median, 100 means doubled | growth rescue, % at 18.8 µM | hit rate 1% among 320,000;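 active = every valid replicate shows activation above 250% relative to neutral control wells; inactive = the rest, any valid replicate at or below 250%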;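 also: OY570 slx delta 5 strain wells were the positive control but not used for scaling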
hERG rescue = hERG rescue from dofetilide block, primary screen, cell-based, CHO-hERG, FluxOR thallium flux, dofetilide IC70 | dofetilide IC70 present | Voltage-gated inwardly rectifying potassium channel KCNH2 (Homo sapiens), Q12809 | hit rate 0.51% among 310,000 | activation (rescue from dofetilide block), less the hit threshold, % at 10 µM | AID 1511, 2009;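 active = activation above the mean of controls blocked by dofetilide plus 5 SD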;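 also: thallium influx through hERG after potassium depolarization seen as dye fluorescence rise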
AI-2 QS mod = Vibrio harveyi AI-2 quorum sensing modulators, primary screen, JMH597 strain, luminescence/OD600 ratio. hit rate 0.4% among 300,000. activity change, % at 7.5 µM. Vibrio harveyi JMH597 AI-2 luminescence/OD600 ratio, 9 h; hits give low values; strain lacks LuxN and CqsS sensors; 0 = neutral-control median; in the data active = activity change below about -75%, passing the limit was not always enough;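 also: luminescence divided by OD600 gain over 9 h not by final OD600 alone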
KCNQ1 inh valid = KCNQ1 potassium channel inhibitors, confirmation, cell-based, Tl flux, duplicate | shares compounds with KCNQ1 inh | KCNQ1 cell line, FluxOR thallium flux fluorescence | inhibition, % at 10 µM | hit rate 93% among 1,600;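 active = primary screen active, with duplicate mean exceeding buffer control mean plus 3 SD of buffer wells, cut at about 28% in these data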;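 also: 0% = buffer control ratio and 100% = XE991 inhibitor control ratio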
CHO Tl flux = thallium flux effects in parental CHO cells, counter-screen for KCNQ1 inhibitor project, cell-based, Tl flux | AID 588366, 2011 | shares compounds with KCNQ1 inh | fluorescence ratio (Tl flux) at 10 µM | hit rate 21% among 1,600 | parental CHO-K1, FluxOR thallium flux fluorescence ratio; hits give low values; zero means no signal rise above baseline;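 active = mean of duplicate thallium-flux fluorescence ratios in parental host cells more than 5 SD below the buffer control mean, cut at about 0.38 in these data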;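 also: ratio is peak minus minimum fluorescence divided by baseline fluorescence; actives read low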
KCNQ1 ephys val = KCNQ1 channel inhibitors, confirmation, orthogonal assay, cell-based, automated electrophysiology; shares compounds with KCNQ1 inh; KCNQ1-CHO cells, automated patch clamp current; calls only at 10 µM; hit rate 20% among 490;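 active = KCNQ1 current drop exceeding 3 SD of negative control wells, seen in both duplicate runs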;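 also: steady state current during a 2 s step from -80 to +40 mV; negative values mean current inhibition and positive values mean potentiation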
KCNQ2 spec = KCNQ2 channel inhibition, selectivity assay for KCNQ1 inhibitor project, cell-based; shares compounds with KCNQ1 inh; KCNQ2 cells, FluxOR thallium flux fluorescence; inhibition, % at 10 µM; hit rate 71% among 1,600; AID 651746, 2012;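 active = mean percent inhibition of the KCNQ2 thallium signal more than 5 SD above the buffer-only control wells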;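 also: KCNQ2 expressed in CHO cells; 0% = buffer control wells and 100% = XE-991 inhibitor control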
KCNQ1 KCNE1 spec = KCNQ1/KCNE1 channel inhibition, selectivity assay for KCNQ1 inhibitor project, CHO-K1 cells, thallium flux, FluxOR | shares compounds with KCNQ1 inh | FluxOR thallium flux fluorescence | inhibition, % at 10 µM | hit rate 77% among 1,600 | AID 652147, 2013;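 active = mean percent inhibition of duplicate wells above the buffer-only control mean plus 3 SD of those controls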;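 also: 0% = buffer only wells and 100% = XE-991 inhibitor control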
* hit, by the source's call; i = inactive; . = no result given; + = active, no number. The list is not random: actives were taken first. Their share in the collection is about 4.2%.

SMILES | KCNQ1 pot | KCC2 mod | KCNQ1 inh | SUMO Mot1 rescue | hERG rescue | AI-2 QS mod | KCNQ1 inh valid | CHO Tl flux | KCNQ2 spec | KCNQ1 KCNE1 spec | others
COc1ccccc1OCC(=O)Nc1oc(-c2ccccc2)c(-c2ccccc2)c1C#N | . | -0.42 | . | 85 | . | . | . | . | . | .
CCC(C(=O)OC)n1cnc2scc(-c3ccc(C)c(C)c3)c2c1=O (stereo not given) | i | . | 7* | 24 | -6 | 65 | 52* | 0.42 | 61%* | i
Cc1ccccc1C(=O)Oc1cccc(Nc2ncnc3ccccc23)c1 | i | -1.9 | 11* | . | -32 | 23 | 152* | 0.29* | 121%* | +
Fc1ccccc1OCC1CCCN(Cc2nc(CC3CC3)no2)C1 (stereo not given) | i | 0.14 | i | 21 | -9 | 16 | . | . | . | .
O=C(O)C1CC=CCC1C(=O)Nc1ccc2c(c1)CCC2 (stereo not given) | i | . | 6* | -3 | -7 | 13 | 0 | 0.51 | i | i
CC(C)(C)OC(=O)N1CCC(C(=O)N[C@@H](Cc2ccccc2)C(=O)O)(c2ccccc2)CC1 | i | 1.4 | i | 29 | -3 | 1 | . | . | . | .
Cc1ccc(S(=O)(=O)NCc2cn3c(C)csc3n2)cc1 | i | -0.038 | i | -2 | -5 | 3 | . | . | . | .
CC(C)c1cc(C(=O)N2CCCC(C(=O)c3ccc4ccccc4c3)C2)on1 (stereo not given) | i | -0.93 | 6* | 4 | -18 | 54 | 0 | 0.5 | 91%* | 35%*
O=C(Nc1ccc(Cl)cc1)NC1CCCCC1Cc1ccco1 (stereo not given) | i | -0.77 | 8* | 24 | -9 | 31 | 126* | 0.44 | 77%* | 102%* | KCNQ1 ephys val=+
CCOCC(=O)Nc1nc(-c2ccccc2)c(CC)s1 | i | 0.7 | i | 15 | -19 | 0 | . | . | . | .
COC(=O)c1cc(S(=O)(=O)N(Cc2ccccc2)C(C)(C)C)c[nH]1 | i | . | i | -13 | -9 | 36 | . | . | . | .
CN(C)c1ccc(C(C[N+](=O)[O-])c2c(N)n(C)c(=O)n(C)c2=O)c(F)c1C#N (stereo not given) | i | . | i | 78 | -11 | 30 | . | . | . | .
COc1ccc(CCNC(=O)Cc2cccc(C(F)(F)F)c2)cc1OC | i | . | i | -6 | -4 | 0 | . | . | . | .
O=C(C1CCCN(S(=O)(=O)c2cnc[nH]2)C1)N(CCc1ccccc1)Cc1ccccc1 (stereo not given) | i | 1.7 | i | -14 | -2 | 27 | . | . | . | .
CCOC(=O)C1CCN(C(=O)c2cccc(Cl)c2)CC1 | i | 1.2 | i | 4 | -11 | 21 | . | . | . | .
N#CC1=C(N)NC(SCc2ccc(Br)cc2)=C(C#N)C12CCCCC2 | i | -1.3 | 18* | 40 | -13 | 9 | 140* | 0.31* | 115%* | 159%*
O=c1[nH]cnc2scc(-c3ccc(Br)cc3)c12 | i | . | i | -10 | 3 | -5 | . | . | . | .
Cn1cnnc1SCC(=O)NNC(=O)c1ccc(Cl)cc1 | i | 0.18 | i | -8 | -10 | 30 | . | . | . | .
Cc1cc(C(=O)NNC(=O)c2sccc2C)c(C)o1 | i | . | i | 33 | -7 | 4 | . | . | . | .
c1ccc(-c2nc(N3CCOCC3)sc2-c2ccccc2)cc1 | i | . | 8* | 12 | -7 | 6 | 99* | 0.41 | 100%* | 162%* | KCNQ1 ephys val=i
CCC(=O)N(Cc1ccco1)c1nc(C(=O)Nc2ccc(Cl)cc2)c(C)s1 | i | -0.29 | 9* | 23 | -14 | 0 | 88* | 0.45 | 63%* | 111%*
CCOC(=O)c1nnn(-c2nonc2-n2cccc2)c1CN1CCC(C)CC1 | i | -0.49 | 6* | 134 | -14 | 18 | 88* | 0.39 | 71%* | 128%*
O=C(CC1SC(=Nc2ccc(O)cc2)NC1=O)Nc1ccccc1 (stereo not given) | i | 0.64 | i | -5 | -13 | 8 | . | . | . | .
COc1ccc(-c2nc3ccccc3nc2-c2ccc(OC)cc2)cc1 | i | . | 10* | -12 | -9 | 25 | 88* | 0.34* | 96%* | 115%*
Cc1ccc(Cl)cc1N1CCN(C(=O)CCCn2c(=O)c3cccn3c3cccnc32)CC1 | i | . | 6* | 6 | -8 | 14 | 98* | 0.47 | 107%* | 177%* | KCNQ1 ephys val=i
CCOC(=O)C1CCN(c2c(C(=O)c3ccccc3)cnc3ccc(Cl)cc23)CC1 | i | 0.0051 | 6* | -17 | -11 | 27 | 154* | 0.41 | 134%* | 92%* | KCNQ1 ephys val=i
COc1ccccc1NC(=O)c1cc2cc(Br)ccc2cc1O | i | -0.11 | 9* | 8 | -22 | 16 | 126* | 0.45 | 97%* | 107%* | KCNQ1 ephys val=i
CC[C@@]1(O)C(=O)OCc2c1cc1n(c2=O)Cc2cc3c(CN(C)C)c(O)ccc3nc2-1 | i | . | 32* | -29 | -49 | 1 | + | 0.017* | i | i

High-throughput results: PubChem, several laboratories
